Experimental data from PubChem BioAssay.
Active and inactive are the calls of the source.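 The calls were made as follows, unless noted: active = viability loss from added drug above about 55%, and viability with drug at most 40%, in both replicates (limit read from the data, passing the limit was not always enough); inconclusive = both conditions met in only one replicate; inactive = neither replicate meets both conditions.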

Legend:
[1] = reducers of endogenous Her2 protein level, primary screen, SKBR3 breast tumor cells, AlphaScreen, ATP viability (AID 461;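 active = Her2 level under about 52% in both replicate screens, with viability over 70% of control, limit read from the data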;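 as to Her2 level: lower value means less Her2 protein in the cells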;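 as to viability: percent of carrier control wells set as 100% viability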); settings: 18-24 h, measured here: SKBR3 viability, ATP luminescence, at 10 µM
[2] = biological target: Receptor tyrosine-protein kinase erbB-2 (Homo sapiens) (UniProt P04626); experiment: as above; settings: 18-24 h, at 10 µM, stronger effect = lower value
Sequence of Receptor tyrosine-protein kinase erbB-2 (Homo sapiens) (P04626 whole entry, looked up): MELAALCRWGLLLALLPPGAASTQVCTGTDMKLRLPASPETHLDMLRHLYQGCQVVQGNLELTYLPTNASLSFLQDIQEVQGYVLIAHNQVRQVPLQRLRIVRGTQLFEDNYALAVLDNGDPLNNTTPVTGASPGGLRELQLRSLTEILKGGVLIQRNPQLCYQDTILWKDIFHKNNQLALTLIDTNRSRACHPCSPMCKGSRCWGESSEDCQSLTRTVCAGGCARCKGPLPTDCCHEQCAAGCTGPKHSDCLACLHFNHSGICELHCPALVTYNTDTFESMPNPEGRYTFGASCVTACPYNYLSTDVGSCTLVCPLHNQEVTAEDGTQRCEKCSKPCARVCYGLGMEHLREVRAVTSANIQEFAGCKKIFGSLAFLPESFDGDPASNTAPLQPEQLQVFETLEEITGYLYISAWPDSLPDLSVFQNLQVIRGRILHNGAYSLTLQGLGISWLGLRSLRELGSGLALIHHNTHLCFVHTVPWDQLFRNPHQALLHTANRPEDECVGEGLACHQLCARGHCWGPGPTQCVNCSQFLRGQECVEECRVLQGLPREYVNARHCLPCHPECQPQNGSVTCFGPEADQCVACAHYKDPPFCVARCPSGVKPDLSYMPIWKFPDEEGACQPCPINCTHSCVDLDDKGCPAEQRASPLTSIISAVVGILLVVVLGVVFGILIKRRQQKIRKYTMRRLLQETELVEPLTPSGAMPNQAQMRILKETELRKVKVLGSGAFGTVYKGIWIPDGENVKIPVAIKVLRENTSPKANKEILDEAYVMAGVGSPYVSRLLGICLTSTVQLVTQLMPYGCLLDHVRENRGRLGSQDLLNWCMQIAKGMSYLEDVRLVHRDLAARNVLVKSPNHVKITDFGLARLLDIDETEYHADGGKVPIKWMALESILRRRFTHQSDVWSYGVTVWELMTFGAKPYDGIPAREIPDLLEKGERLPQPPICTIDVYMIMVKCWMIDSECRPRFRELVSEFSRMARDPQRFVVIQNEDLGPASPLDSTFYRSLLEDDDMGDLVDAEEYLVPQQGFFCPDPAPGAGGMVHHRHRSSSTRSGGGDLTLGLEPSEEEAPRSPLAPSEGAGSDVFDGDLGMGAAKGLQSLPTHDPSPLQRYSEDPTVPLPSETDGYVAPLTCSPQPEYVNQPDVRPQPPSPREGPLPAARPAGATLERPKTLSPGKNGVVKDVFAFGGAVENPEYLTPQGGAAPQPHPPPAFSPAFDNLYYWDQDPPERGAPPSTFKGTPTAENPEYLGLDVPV

[3] = SK-BR-3 cell growth inhibitors, pilot screen, 24 h, human (AID 572;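 active = viability at or below 10% of carrier control in both of two separate runs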;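 also: compound exposure lasted between 18 and 24 h rather than exactly 24 h; 100% = carrier-treated control wells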); settings: SK-BR-3 viability, CellTiter-Glo luminescence, at 10 µM, stronger effect = lower value
[4] = HUVEC growth inhibition – cell-based, human, primary screen (AID 575;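 active = viability at or below 30% in both replicate assays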;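 also: 100% = median of untreated cell wells with 0.1% DMSO on each plate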); settings: HUVEC proliferation, CellTiter-Glo luminescence, 72 h; at 10 µM; stronger effect = lower value
Outline: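 Test system: primary human umbilical vein endothelial cells. Quantity: 1250 cells/well. Compound: single 10 µM dose, 0.1% DMSO, from 5x medium stock. Timing: 72 h treatment at 37 °C. Detection: ATP-based CellTiter-Glo luminescent read. Benchmarks: vehicle and MePR control wells. Format: 384-well plates coated with collagen.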

[5] = growth inhibitors of H69AR lung tumor, primary screen, human, duplicate replicates (AID 580;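 active = viability at or under a set limit in both replicates, limit being median viability minus 3 SD, cut at about 48% in these data, passing the limit was not always enough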;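 also: 100% = mean luminescence of untreated wells and 0% = no signal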); settings: H69AR lung tumor cells viability, ATP luminescence, 72 h; at 10 µM; stronger effect = lower value
[6] = reversal of MRP1-mediated doxorubicin resistance, pilot screen, H69AR cells, doxorubicin co-treatment (AID 601); settings: CellTiter-Glo, 72 h, at 10 µM; for differential viability (reversal): stronger effect = higher value
[7] = 384-well plate pilot, post-Golgi transport modulator project, inhibition of yeast transport mutant growth (AID 636; in the data active = inhibition above about 31%); settings: absorbance 615 nm, about 18 h, stronger effect = higher value
[8] = growth suppression of yeast trafficking mutant, preliminary HTS, modulators of trafficking downstream of Golgi apparatus project, 1536-format plate, OD 615 nm (AID 637; in the data active = inhibition above about 30%); settings: yeast transport mutant growth, absorbance 615 nm, 18 h; stronger effect = higher value
[9] = H69AR cells + 2 uM doxorubicin, measured here: viability with 2 uM doxorubicin, stronger effect = lower value
[10] = H69AR cells, compound alone cytotoxicity

Compound	viability [1]	Her2 level [2]	viability [3]	viability [4]	viability [5]	differential viability (reversal) ([6]; H69AR cells + 2 uM doxorubicin)	viability [6, 9]	viability [6, 10]	inhibition [7]	inhibition [8]
CCn1c(=O)cc(SCC(=O)NCC2CCCO2)c2ccccc21 (stereo not given)	89%	87% (inactive)	89% (inactive)	88.7% (inactive)	87% (inactive)	8.63% (inactive)	78.4%	87%	-3.03% (inactive)	-7.27% (inactive)
CC12CCC(C(=O)N3CCCCC3)(CC1=O)C2(C)C (stereo not given)	97.5%	102% (inactive)	97.5% (inactive)	96.3% (inactive)	97.8% (inactive)	0.59% (inactive)	97.2%	97.8%	-3.08% (inactive)	-0.83% (inactive)
CCc1[nH]nc2c1C(c1cccc(OC(=O)N3CCOCC3)c1)C(C#N)=C(N)O2 (stereo not given)	133%	124% (inactive)	133% (inactive)	103% (inactive)	89.5% (inactive)	-9.21% (inactive)	98.8%	89.5%	-3.42% (inactive)	0.95% (inactive)
Cc1cc2c(cc1C)-c1nnnn1C(C)(C)C2	110%	97.5% (inactive)	110% (inactive)	101% (inactive)	91.9% (inactive)	4.78% (inactive)	87.1%	91.9%	-9.07% (inactive)	-5.24% (inactive)
CCC1SC2=NC(C)=C(C(=O)OC)C(c3ccc(C)cc3)N2C1=O (stereo not given)	94%	96% (inactive)	94% (inactive)	109% (inactive)	99.6% (inactive)	9% (inactive)	90.6%	99.6%	-3.51% (inactive)	-1.59% (inactive)
CCOc1ccc(C(c2nnnn2Cc2ccccc2)N2CCN(C(=O)c3ccco3)CC2)cc1 (stereo not given)	92.5%	106% (inactive)	92.5% (inactive)	85.8% (inactive)	98.3% (inactive)	-4.47% (inactive)	103%	98.3%	0.53% (inactive)	-1.9% (inactive)
CCOc1ccc(C(=O)CN2CCN(S(=O)(=O)c3ccc(OC)cc3)CC2)cc1	99.5%	88% (inactive)	99.5% (inactive)	91.2% (inactive)	86.7% (inactive)	-8.05% (inactive)	94.7%	86.7%	-3.68% (inactive)	-8.33% (inactive)
Cc1cccc2c1N(CC(=O)OC(C)C)C(=O)C2=O	76.5%	103% (inactive)	76.5% (inactive)	95% (inactive)	75.2% (inactive)	-3.31% (inactive)	78.5%	75.2%	1.67% (inactive)	6.67% (inactive)
Cc1ccc(/C(O)=C2/C(=O)C(=O)N(Cc3ccco3)C2c2cccs2)cc1 (stereo not given)	103%	114% (inactive)	103% (inactive)	101% (inactive)	67.6% (inactive)	-13.1% (inactive)	80.7%	67.6%	-5.21% (inactive)	-7.78% (inactive)
CCCCn1c(NCCC)nc2c1c(=O)[nH]c(=O)n2C	96%	80% (inactive)	96% (inactive)	113% (inactive)	93.7% (inactive)	12.8% (inactive)	81%	93.7%	-3.51% (inactive)	-0.66% (inactive)
O=C1CSC(=Nc2ccc(O)cc2)N1c1ccc(O)cc1	93%	89.5% (inactive)	93% (inactive)	89.2% (inactive)	91.4% (inactive)	9.79% (inactive)	81.6%	91.4%	-7.07% (inactive)	-1.64% (inactive)
CCC(=O)Nc1cc2nn(-c3ccccc3)nc2cc1Cl	91%	90.5% (inactive)	91% (inactive)	55% (inactive)	68.2% (inactive)	-2.75% (inactive)	70.9%	68.2%	-7.57% (inactive)	5.9% (inactive)
COc1cc(C(=O)Nc2ccc3c(c2)C(=O)N(CCC(=O)O)C3=O)cc(OC)c1OC	97.5%	83% (inactive)	97.5% (inactive)	98% (inactive)	106% (inactive)	5.66% (inactive)	100%	106%	-3.42% (inactive)	-2.86% (inactive)
COC(=O)c1sc(N2C(=O)C(O)=C(C(=O)c3ccc(C)o3)C2c2ccc(F)cc2)nc1C (stereo not given)	95%	81.5% (inactive)	95% (inactive)	113% (inactive)	135% (inactive)	61.4% (inactive)	73.8%	135%	-1.08% (inactive)	-1.48% (inactive)
CCOC(=O)N1CCN(C(=O)CN(c2ccc(C)cc2)S(=O)(=O)c2c(C)noc2C)CC1	81.5%	94% (inactive)	81.5% (inactive)	106% (inactive)	86.1% (inactive)	-0.005% (inactive)	86.1%	86.1%	-4.73% (inactive)	6.51% (inactive)
CCN(CC)c1ccc(/C=N/n2nnnc2N)c(O)c1	119%	80% (inactive)	119% (inactive)	57.6% (inactive)	14.4% (active)	-42.7% (inactive)	57.2%	14.4%	0.52% (inactive)	-1.15% (inactive)

Compound	viability [1]	Her2 level [2]	viability [3]	viability [4]	viability [5]	differential viability (reversal) ([6]; H69AR cells + 2 uM doxorubicin)	viability [6, 9]	viability [6, 10]	inhibition [7]	inhibition [8]
CSc1nc(C)cc(OCC(=O)N2CCOCC2)n1	130%	112% (inactive)	130% (inactive)	99.2% (inactive)	92.7% (inactive)	2.54% (inactive)	90.2%	92.7%	-4.81% (inactive)	5% (inactive)
O=C(NCc1cccs1)C1CCN(S(=O)(=O)c2cccs2)CC1	103%	89% (inactive)	103% (inactive)	89.8% (inactive)	102% (inactive)	26.9% (inactive)	74.6%	102%	-5.19% (inactive)	-4.29% (inactive)
C=CCn1c(SCC(=O)NCCCC)nc2scc(-c3ccco3)c2c1=O	91.5%	75.5% (inactive)	91.5% (inactive)	95.4% (inactive)	88.8% (inactive)	2.11% (inactive)	86.7%	88.8%	0.13% (inactive)	-1.48% (inactive)
Cc1nc(-c2cnn(-c3ccccc3)c2)c2cc(C)oc2n1	74.5%	76% (inactive)	74.5% (inactive)	67.2% (inactive)	90.7% (inactive)	3.27% (inactive)	87.4%	90.7%	-2.11% (inactive)	3.28% (inactive)
CCC(=O)N1CCc2cc(Br)cc(S(=O)(=O)CCC(=O)NCC3CCCO3)c21 (stereo not given)	118%	90% (inactive)	118% (inactive)	106% (inactive)	92.8% (inactive)	13.4% (inactive)	79.4%	92.8%	-6.35% (inactive)	6% (inactive)
COc1ccc(CC(=O)N2CCOCC2)cc1OC	97.5%	99% (inactive)	97.5% (inactive)	102% (inactive)	91.9% (inactive)	-2.21% (inactive)	94.2%	91.9%	0.13% (inactive)	3.28% (inactive)
COc1ccc(C2C(=O)N(C3CCCCC3)CC(=O)N2Cc2ccco2)cc1 (stereo not given)	110%	91.5% (inactive)	110% (inactive)	95.9% (inactive)	97.7% (inactive)	18.2% (inactive)	79.5%	97.7%	-6.67% (inactive)	1.45% (inactive)
COc1ccc(OC)c(S(=O)(=O)N2CCC(C(=O)NCC3CCCO3)CC2)c1 (stereo not given)	101%	84.5% (inactive)	101% (inactive)	106% (inactive)	98.9% (inactive)	8.66% (inactive)	90.2%	98.9%	-6.27% (inactive)	-3.49% (inactive)
COc1ccc2c(c1)C(C)=CC(C)(C)N2C(=O)C(C)N1C(=O)c2ccccc2C1=O (stereo not given)	109%	104% (inactive)	109% (inactive)	81.6% (inactive)	85.7% (inactive)	-1.3% (inactive)	87%	85.7%	-5.71% (inactive)	-3.33% (inactive)
COc1ccc(N=c2scc(-c3ccc(S(=O)(=O)N4CCOCC4)cc3)n2CCCO)cc1	85.5%	80.5% (inactive)	85.5% (inactive)	96.4% (inactive)	72.8% (inactive)	37.2% (inactive)	35.6%	72.8%	1.67% (inactive)	-8.5% (inactive)
COc1ccc(C(C(C(=O)c2ccco2)N2CCOCC2)N2CCOCC2)cc1 (stereo not given)	97%	95% (inactive)	97% (inactive)	85.6% (inactive)	87.3% (inactive)	-4.03% (inactive)	91.4%	87.3%	-6.53% (inactive)	-10.6% (inactive)
Cc1ccccc1-n1c(=O)cc(NCc2ccc3c(c2)OCO3)[nH]c1=O	94.5%	89.5% (inactive)	94.5% (inactive)	104% (inactive)	103% (inactive)	2.75% (inactive)	100%	103%	-2.57% (inactive)	1.75% (inactive)
CCc1nnc(NC(=O)c2ccc(COc3ccc(C)cc3)o2)s1	104%	93.5% (inactive)	104% (inactive)	99.5% (inactive)	106% (inactive)	-4.93% (inactive)	111%	106%	-3.01% (inactive)	-3.17% (inactive)
CC(C)(C)C1CCc2[nH]nc(C(=O)O)c2C1 (stereo not given)	104%	86.5% (inactive)	104% (inactive)	92.3% (inactive)	98% (inactive)	3% (inactive)	95%	98%	-2.43% (inactive)	1.11% (inactive)
Cc1ccc(-c2ccc(=O)n(CCC(=O)NCc3ccccn3)n2)cc1	94.5%	84% (inactive)	94.5% (inactive)	89.3% (inactive)	84.3% (inactive)	-1.96% (inactive)	86.2%	84.3%	-3.95% (inactive)	0.81% (inactive)
CCCCn1nnnc1SCC(=O)Nc1cccc(C)n1	108%	115% (inactive)	108% (inactive)	111% (inactive)	113% (inactive)	7.5% (inactive)	105%	113%	2.3% (inactive)	3.5% (inactive)
